Measured values taken from ChEMBL document CHEMBL1152612, “Ursolic acid derivatives induce cell cycle arrest and apoptosis in NTUB1 cells associated with reactive oxygen species” (Bioorg Med Chem, 2009).
Calls of active or inactive are those of the source. No cut-off for these calls is given here.

How the values were obtained:
[1] = Cytotoxicity against human NTUB1 cells after 72 hrs by MTT assay; type: functional, cell-based; conditions: NTUB1, 72 h
Summary of the method: (§1)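 Cells grown in RPMI 1640 with 10% FBS, penicillin/streptomycin and 2 mM L-glutamine at 37 °C under 5% CO₂. Seeded 1800 cells/well, left overnight, then given graded compound concentrations for 72 h; compounds diluted from DMSO, 0.1% DMSO in medium and in controls. MTT 2 mg/mL in PBS for 3 h, formazan dissolved in DMSO, absorbance 540 nm. Viability given as % of control; IC50 by median-effect analysis, mean ± SD.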

[2] = Cytotoxicity against human NTUB1 cells assessed as cell viability at >30 uM after 72 hrs by MTT assay; type: functional; summary of the method: as §1
PC-3 = experiment: Cytotoxicity against human PC3 cells at 50 uM after 72 hrs by MTT assay; type: functional, cell-based; summary of the method: as §1
A549 = experiment: Cytotoxicity against human A549 cells at 50 uM after 72 hrs by MTT assay; type: functional, cell-based; summary of the method: as §1
NTUB1 [3] = experiment: Increase in intracellular reactive oxygen species level in human NTUB1 cells at 40 uM after 24 hrs by DCFH-DA staining; type: functional, cell-based
Summary of the method: (§2)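 NTUB1 cells treated for 24 or 48 h, with or without 1 mM N-acetylcysteine. DCFH-DA (10 µM) added 30 min before harvest; cells then trypsinized, PBS-washed, and DCF green fluorescence read at once by flow cytometry through a 525 nm band-pass filter. Three independent experiments.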

NTUB1 [4] = experiment: Increase in intracellular reactive oxygen species level in human NTUB1 cells at 40 uM after 24 hrs in presence of 1 mM N-acetyl-cysteine by DCFH-DA staining; type: functional, cell-based; summary of the method: as §2
NTUB1 [5] = experiment: Increase in intracellular reactive oxygen species level in human NTUB1 cells at 20 uM after 48 hrs by DCFH-DA staining; type: functional, cell-based; summary of the method: as §2
NTUB1 [6] = experiment: Increase in intracellular reactive oxygen species level in human NTUB1 cells at 40 uM after 48 hrs by DCFH-DA staining; type: functional, cell-based; summary of the method: as §2
NTUB1 [7] = experiment: Increase in intracellular reactive oxygen species level in human NTUB1 cells at 40 uM after 48 hrs in presence of 1 mM N-acetyl-cysteine by DCFH-DA staining; type: functional, cell-based; summary of the method: as §2
[8] = Induction of apoptosis in human NTUB1 cells assessed as accumulation at subG1 phase at 10 uM after 24 hrs using propidium iodide staining by flow cytometry; type: functional
Summary of the method: (§3)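 NTUB1 cells plated at 8 × 10⁵ per 10 cm dish and exposed to compound for 24 or 48 h; untreated controls got medium alone. Cells trypsinized, PBS-washed and fixed overnight in ice-cold MeOH at −20 °C, then stained with 50 µg/mL propidium iodide plus RNase A. DNA content was read by flow cytometry, with apoptosis taken as sub-G1 accumulation. Three independent experiments.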

[9] = Cell cycle arrest in human NTUB1 cells assessed as accumulation at G1 phase at 10 uM after 24 hrs using propidium iodide staining by flow cytometry; type: functional, cell-based; summary of the method: as §3
[10] = Cell cycle arrest in human NTUB1 cells assessed as accumulation at S phase at 10 uM after 24 hrs using propidium iodide staining by flow cytometry; type: functional, cell-based; summary of the method: as §3
[11] = Cell cycle arrest in human NTUB1 cells assessed as accumulation at G2/M phase at 10 uM after 24 hrs using propidium iodide staining by flow cytometry; type: functional, cell-based; summary of the method: as §3
[12] = Induction of apoptosis in human NTUB1 cells assessed as accumulation at subG1 phase at 20 uM after 24 hrs using propidium iodide staining by flow cytometry; type: functional; summary of the method: as §3
[13] = Cell cycle arrest in human NTUB1 cells assessed as accumulation at G1 phase at 20 uM after 24 hrs using propidium iodide staining by flow cytometry; type: functional, cell-based; summary of the method: as §3
[14] = Cell cycle arrest in human NTUB1 cells assessed as accumulation at S phase at 20 uM after 24 hrs using propidium iodide staining by flow cytometry; type: functional, cell-based; summary of the method: as §3
[15] = Cell cycle arrest in human NTUB1 cells assessed as accumulation at G2/M phase at 20 uM after 24 hrs using propidium iodide staining by flow cytometry; type: functional, cell-based; summary of the method: as §3
[16] = Induction of apoptosis in human NTUB1 cells assessed as accumulation at subG1 phase at 40 uM after 24 hrs using propidium iodide staining by flow cytometry; type: functional; summary of the method: as §3
[17] = Cell cycle arrest in human NTUB1 cells assessed as accumulation at G1 phase at 40 uM after 24 hrs using propidium iodide staining by flow cytometry; type: functional, cell-based; summary of the method: as §3
[18] = Cell cycle arrest in human NTUB1 cells assessed as accumulation at S phase at 40 uM after 24 hrs using propidium iodide staining by flow cytometry; type: functional, cell-based; summary of the method: as §3
[19] = Cell cycle arrest in human NTUB1 cells assessed as accumulation at G2/M phase at 40 uM after 24 hrs using propidium iodide staining by flow cytometry; type: functional, cell-based; summary of the method: as §3
[20] = Induction of apoptosis in human NTUB1 cells assessed as accumulation at subG1 phase at 20 uM after 48 hrs using propidium iodide staining by flow cytometry; type: functional; summary of the method: as §3
[21] = Cell cycle arrest in human NTUB1 cells assessed as accumulation at G1 phase at 20 uM after 48 hrs using propidium iodide staining by flow cytometry; type: functional, cell-based; summary of the method: as §3
[22] = Cell cycle arrest in human NTUB1 cells assessed as accumulation at S phase at 20 uM after 48 hrs using propidium iodide staining by flow cytometry; type: functional, cell-based; summary of the method: as §3
[23] = Cell cycle arrest in human NTUB1 cells assessed as accumulation at G2/M phase at 20 uM after 48 hrs using propidium iodide staining by flow cytometry; type: functional, cell-based; summary of the method: as §3
[24] = Induction of apoptosis in human NTUB1 cells assessed as accumulation at subG1 phase at 40 uM after 48 hrs using propidium iodide staining by flow cytometry; type: functional; summary of the method: as §3
[25] = Cell cycle arrest in human NTUB1 cells assessed as accumulation at G1 phase at 40 uM after 48 hrs using propidium iodide staining by flow cytometry; type: functional, cell-based; summary of the method: as §3
[26] = Cell cycle arrest in human NTUB1 cells assessed as accumulation at S phase at 40 uM after 48 hrs using propidium iodide staining by flow cytometry; type: functional, cell-based; summary of the method: as §3
[27] = Cell cycle arrest in human NTUB1 cells assessed as accumulation at G2/M phase at 40 uM after 48 hrs using propidium iodide staining by flow cytometry; type: functional, cell-based; summary of the method: as §3
NTUB1 [28] = experiment: Increase in intracellular reactive oxygen species level in human NTUB1 cells at 20 uM after 48 hrs in presence of 1 mM N-acetyl-cysteine by DCFH-DA staining; type: functional, cell-based; summary of the method: as §2

Question: Which IC50 [1] does the source give for `CCCCCCOC(=O)[C@]12CC[C@@H](C)[C@H](C)[C@H]1C1=CC[C@@H]3[C@@]4(C)CC[C@H](O)C(C)(C)[C@@H]4CC[C@@]3(C)[C@]1(C)CC2` here?
Answer: 26.2 µM

Question: Which IC50 [1] does the source give for `C=C(C)[C@@H]1CC[C@]2(C)[C@H](CC=C3[C@@H]4[C@@H](C)[C@H](C)CC[C@]4(C(=O)OC)CC[C@]32C)[C@@]1(C)CCC(=O)OC` here?
Answer: 15.6 µM

Question: Which Activity [2] does the source give for `C[C@H]1[C@H](C)CC[C@]2(C(=O)O)CC[C@]3(C)C(=CC[C@@H]4[C@@]5(C)CCC(=O)OC(C)(C)[C@@H]5CC[C@]43C)[C@H]12` here?
Answer: 63.91%

Question: What about the IC50 [1] of the same compound?
Answer: > 30 µM

Question: Which IC50 [1] does the source give for `COC(=O)[C@]12CC[C@@H](C)[C@H](C)[C@H]1C1=CC[C@@H]3[C@@]4(C)CC[C@H](O)C(C)(C)[C@@H]4CC[C@@]3(C)[C@]1(C)CC2` [METHYL URSOLATE] here?
Answer: 37.1 µM

Question: With `C[C@H]1[C@H](C)CC[C@]2(C(=O)O)CC[C@]3(C)C(=CC[C@@H]4[C@@](C)(CCC(=O)O)[C@H](C(C)(C)O)CC[C@]43C)[C@H]12` as the compound, how does the Activity [2] read?
Answer: 56.04%

Question: What about the IC50 [1] of the same compound?
Answer: > 30 µM

Question: With `C/C=C/C(=O)O[C@H]1CC[C@]2(C)[C@H]3CC=C4[C@@H]5[C@@H](C)[C@H](C)CC[C@]5(C(=O)O)CC[C@@]4(C)[C@]3(C)CC[C@H]2C1(C)C` as the compound, how does the IC50 [1] read?
Answer: 11.9 µM

Question: Which results are given for `CC(C)OC(=O)[C@]12CC[C@@H](C)[C@H](C)[C@H]1C1=CC[C@@H]3[C@@]4(C)CC[C@H](O)C(C)(C)[C@@H]4CC[C@@]3(C)[C@]1(C)CC2`?
Answer: IC50 [1]: 7.97 µM; Activity (PC-3): Active; Activity (A549): Active; Activity (NTUB1 [3]): Active; Activity (NTUB1 [4]): inactive; Activity (NTUB1 [5]): Active; Activity (NTUB1 [6]): Active; Activity (NTUB1 [7]): Active; Activity [8]: 13.8%; Activity [9]: 33.9%; Activity [10]: 31.7%; Activity [11]: 15.3%; Activity [12]: 23.5%; Activity [13]: 51%; Activity [14]: 15.8%; Activity [15]: 9.18%; Activity [16]: 23.73%; Activity [17]: 58.1%; Activity [18]: 4.53%; Activity [19]: 11%; Activity [20]: 6.73%; Activity [21]: 52.1%; Activity [22]: 20.5%; Activity [23]: 16.2%; Activity [24]: 43.81%; Activity [25]: 8.53%; Activity [26]: 1.31%; Activity [27]: 1.96%; Activity (NTUB1 [28]): Active

Question: Which Activity [2] does the source give for `CCCC(=O)O[C@H]1CC[C@]2(C)[C@H]3CC=C4[C@@H]5[C@@H](C)[C@H](C)CC[C@]5(C(=O)O)CC[C@@]4(C)[C@]3(C)CC[C@H]2C1(C)C` here?
Answer: 76.47%

Question: What about the IC50 [1] of the same compound?
Answer: > 30 µM

Question: For `CC(=O)O[C@H]1CC[C@]2(C)[C@H]3CC=C4[C@@H]5[C@@H](C)[C@H](C)CC[C@]5(C(=O)O)CC[C@@]4(C)[C@]3(C)CC[C@H]2C1(C)C` [O-ACETYLURSOLIC ACID], which IC50 [1] is on record?
Answer: 14.3 µM

Question: Which IC50 [1] does the source give for `COC(=O)[C@]12CC[C@@H](C)[C@H](C)[C@H]1C1=CC[C@@H]3[C@@]4(C)CCC(=O)C(C)(C)[C@@H]4CC[C@@]3(C)[C@]1(C)CC2` here?
Answer: 29.6 µM

Question: Which IC50 [1] does the source give for `CCOC(=O)[C@]12CC[C@@H](C)[C@H](C)[C@H]1C1=CC[C@@H]3[C@@]4(C)CC[C@H](O)C(C)(C)[C@@H]4CC[C@@]3(C)[C@]1(C)CC2` here?
Answer: 13.5 µM

Question: Which IC50 [1] does the source give for `C[C@H]1[C@H](C)CC[C@]2(C(=O)OCCO)CC[C@]3(C)C(=CC[C@@H]4[C@@]5(C)CC[C@H](O)C(C)(C)[C@@H]5CC[C@]43C)[C@H]12` here?
Answer: 19.5 µM
